Results on 19 molecules are retold here after ChEMBL document CHEMBL4052600 (J Med Chem, 2017).

Assay [1] deals with Phosphatidylinositol 4,5-bisphosphate 3-kinase catalytic subunit beta isoform (Homo sapiens, UniProt P42338). As to the kind of experiment: Inhibition of PI3Kbeta (unknown origin) using PIP2 as substrate preincubated for 15 mins followed by substrate addition measured after 60 mins in presence of ATP by HTRF method. In general terms: TR-FRET usually uses a lanthanide donor and a delayed reading to cut background.

Assay [2] has as its target Phosphatidylinositol 4,5-bisphosphate 3-kinase catalytic subunit alpha isoform (Homo sapiens, UniProt P42336). As to the kind of experiment: Inhibition of PI3Kalpha (unknown origin) using PIP2 as substrate preincubated for 15 mins followed by substrate addition measured after 60 mins in presence of ATP by HTRF method. The gist of the method:
(§1)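 For PI3Kδ, substrate concentration limits measurable potency to about pIC50 9.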

Assay [3] deals with T1, Phosphatidylinositol 4,5-bisphosphate 3-kinase catalytic subunit delta isoform (Homo sapiens, UniProt O00329).
T1 sequence (O00329 whole entry): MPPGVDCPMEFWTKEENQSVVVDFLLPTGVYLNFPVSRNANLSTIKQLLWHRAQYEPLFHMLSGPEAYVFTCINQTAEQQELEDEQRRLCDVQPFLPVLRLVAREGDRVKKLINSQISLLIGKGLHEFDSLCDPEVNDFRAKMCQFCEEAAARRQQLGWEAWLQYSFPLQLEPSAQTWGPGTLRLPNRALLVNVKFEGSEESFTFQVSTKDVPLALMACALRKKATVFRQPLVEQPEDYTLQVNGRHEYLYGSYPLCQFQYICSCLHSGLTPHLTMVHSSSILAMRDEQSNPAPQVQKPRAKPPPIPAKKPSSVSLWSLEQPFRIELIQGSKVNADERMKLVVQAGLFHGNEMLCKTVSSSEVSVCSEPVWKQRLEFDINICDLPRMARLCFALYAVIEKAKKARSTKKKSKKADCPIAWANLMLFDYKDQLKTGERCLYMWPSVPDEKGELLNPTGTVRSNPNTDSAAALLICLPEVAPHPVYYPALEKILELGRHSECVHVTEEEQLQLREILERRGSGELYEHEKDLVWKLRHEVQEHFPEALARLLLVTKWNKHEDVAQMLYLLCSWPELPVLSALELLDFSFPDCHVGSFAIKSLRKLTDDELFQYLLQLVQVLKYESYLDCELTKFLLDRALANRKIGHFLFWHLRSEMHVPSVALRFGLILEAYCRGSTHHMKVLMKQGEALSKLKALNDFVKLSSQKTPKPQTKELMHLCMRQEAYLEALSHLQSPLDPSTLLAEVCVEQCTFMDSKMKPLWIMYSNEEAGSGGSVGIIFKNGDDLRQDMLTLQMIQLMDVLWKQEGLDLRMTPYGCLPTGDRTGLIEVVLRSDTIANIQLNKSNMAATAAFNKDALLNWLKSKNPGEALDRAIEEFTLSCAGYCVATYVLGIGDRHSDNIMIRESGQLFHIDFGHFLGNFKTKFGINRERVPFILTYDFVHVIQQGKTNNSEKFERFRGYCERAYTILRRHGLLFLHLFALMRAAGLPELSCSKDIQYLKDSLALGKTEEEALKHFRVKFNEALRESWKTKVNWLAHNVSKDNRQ
As to the kind of experiment: Inhibition of PI3Kdelta (unknown origin) using PIP2 as substrate preincubated for 15 mins followed by substrate addition measured after 60 mins in presence of ATP by HTRF method. The gist of the method:
as §1

In assay [4] the target is Phosphatidylinositol 4,5-bisphosphate 3-kinase catalytic subunit gamma isoform (Homo sapiens, UniProt P48736). Nature of the assay: Inhibition of PI3Kgamma (unknown origin) using PIP2 as substrate preincubated for 15 mins followed by substrate addition measured after 60 mins in presence of ATP by HTRF method.
In assay [5] the target is C-C chemokine receptor type 5 (Homo sapiens, UniProt P51681). As to the kind of experiment: Antagonist activity at human CCR5 expressed in HEK 293 Glosensor cells assessed as reduction in RANTES-induced intracellular calcium levels preincubated for 30 mins followed by RANTES addition measured at 2 secs time interval for 5 mins by Fluo-4-AM dye based fluorescence assay. Format: functional, cell-based.

The term IC50 denotes the concentration that inhibits the measured activity by half. The Kd is the concentration at which binding is half-saturated.

Chain of Phosphatidylinositol 4,5-bisphosphate 3-kinase catalytic subunit beta isoform (P42338 whole entry, canonical isoform): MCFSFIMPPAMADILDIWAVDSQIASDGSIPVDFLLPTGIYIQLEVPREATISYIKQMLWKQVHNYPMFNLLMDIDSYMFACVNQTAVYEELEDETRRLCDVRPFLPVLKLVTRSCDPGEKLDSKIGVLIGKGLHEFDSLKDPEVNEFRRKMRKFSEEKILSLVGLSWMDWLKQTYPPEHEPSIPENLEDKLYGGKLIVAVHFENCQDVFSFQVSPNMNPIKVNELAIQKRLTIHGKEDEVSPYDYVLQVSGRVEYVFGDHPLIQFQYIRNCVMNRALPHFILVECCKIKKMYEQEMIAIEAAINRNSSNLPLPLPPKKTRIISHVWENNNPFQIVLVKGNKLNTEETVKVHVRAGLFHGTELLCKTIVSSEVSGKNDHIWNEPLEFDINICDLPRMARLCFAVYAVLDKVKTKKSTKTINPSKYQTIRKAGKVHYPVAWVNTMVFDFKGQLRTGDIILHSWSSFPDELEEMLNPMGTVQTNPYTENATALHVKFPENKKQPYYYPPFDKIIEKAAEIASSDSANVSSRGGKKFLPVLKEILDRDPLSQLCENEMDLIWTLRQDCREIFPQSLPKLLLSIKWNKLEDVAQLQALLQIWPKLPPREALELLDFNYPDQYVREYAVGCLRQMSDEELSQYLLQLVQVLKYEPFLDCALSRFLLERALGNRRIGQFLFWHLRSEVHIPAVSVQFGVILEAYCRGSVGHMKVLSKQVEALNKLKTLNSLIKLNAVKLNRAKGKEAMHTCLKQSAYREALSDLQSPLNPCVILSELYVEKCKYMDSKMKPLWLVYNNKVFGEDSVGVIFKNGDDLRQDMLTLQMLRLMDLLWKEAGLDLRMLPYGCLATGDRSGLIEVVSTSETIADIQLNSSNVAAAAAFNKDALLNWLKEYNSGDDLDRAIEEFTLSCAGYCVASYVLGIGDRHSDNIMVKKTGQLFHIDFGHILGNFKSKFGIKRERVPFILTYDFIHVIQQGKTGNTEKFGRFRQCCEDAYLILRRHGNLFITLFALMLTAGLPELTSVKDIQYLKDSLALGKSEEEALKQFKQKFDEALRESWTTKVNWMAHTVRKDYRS
Chain of Phosphatidylinositol 4,5-bisphosphate 3-kinase catalytic subunit alpha isoform (P42336 whole entry, canonical isoform): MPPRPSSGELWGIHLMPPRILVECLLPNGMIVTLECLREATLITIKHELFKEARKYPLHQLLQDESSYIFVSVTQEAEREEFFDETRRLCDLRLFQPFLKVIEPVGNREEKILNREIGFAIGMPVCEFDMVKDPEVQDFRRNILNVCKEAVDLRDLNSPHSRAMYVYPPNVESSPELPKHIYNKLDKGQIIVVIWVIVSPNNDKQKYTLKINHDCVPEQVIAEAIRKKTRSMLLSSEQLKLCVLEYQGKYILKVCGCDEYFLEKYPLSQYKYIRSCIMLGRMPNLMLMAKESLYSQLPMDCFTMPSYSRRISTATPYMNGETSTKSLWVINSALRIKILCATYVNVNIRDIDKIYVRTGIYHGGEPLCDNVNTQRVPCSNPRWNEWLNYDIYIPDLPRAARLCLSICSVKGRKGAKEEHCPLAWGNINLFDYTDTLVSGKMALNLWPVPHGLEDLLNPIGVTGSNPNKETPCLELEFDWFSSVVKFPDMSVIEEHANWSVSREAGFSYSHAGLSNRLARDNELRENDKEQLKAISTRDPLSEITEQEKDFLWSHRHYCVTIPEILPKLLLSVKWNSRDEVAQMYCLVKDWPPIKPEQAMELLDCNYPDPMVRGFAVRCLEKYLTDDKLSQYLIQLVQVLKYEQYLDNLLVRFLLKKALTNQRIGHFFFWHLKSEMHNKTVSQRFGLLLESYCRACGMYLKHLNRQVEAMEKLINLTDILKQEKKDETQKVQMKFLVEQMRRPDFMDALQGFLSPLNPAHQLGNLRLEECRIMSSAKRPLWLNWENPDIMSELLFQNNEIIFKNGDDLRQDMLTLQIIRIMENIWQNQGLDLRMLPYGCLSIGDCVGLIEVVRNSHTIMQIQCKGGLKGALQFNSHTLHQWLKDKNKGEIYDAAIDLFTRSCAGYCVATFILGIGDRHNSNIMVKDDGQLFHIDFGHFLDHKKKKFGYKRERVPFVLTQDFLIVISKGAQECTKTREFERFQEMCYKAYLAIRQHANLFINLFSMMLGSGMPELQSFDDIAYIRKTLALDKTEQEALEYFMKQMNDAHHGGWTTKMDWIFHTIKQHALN
Chain of Phosphatidylinositol 4,5-bisphosphate 3-kinase catalytic subunit gamma isoform (P48736 whole entry, canonical isoform): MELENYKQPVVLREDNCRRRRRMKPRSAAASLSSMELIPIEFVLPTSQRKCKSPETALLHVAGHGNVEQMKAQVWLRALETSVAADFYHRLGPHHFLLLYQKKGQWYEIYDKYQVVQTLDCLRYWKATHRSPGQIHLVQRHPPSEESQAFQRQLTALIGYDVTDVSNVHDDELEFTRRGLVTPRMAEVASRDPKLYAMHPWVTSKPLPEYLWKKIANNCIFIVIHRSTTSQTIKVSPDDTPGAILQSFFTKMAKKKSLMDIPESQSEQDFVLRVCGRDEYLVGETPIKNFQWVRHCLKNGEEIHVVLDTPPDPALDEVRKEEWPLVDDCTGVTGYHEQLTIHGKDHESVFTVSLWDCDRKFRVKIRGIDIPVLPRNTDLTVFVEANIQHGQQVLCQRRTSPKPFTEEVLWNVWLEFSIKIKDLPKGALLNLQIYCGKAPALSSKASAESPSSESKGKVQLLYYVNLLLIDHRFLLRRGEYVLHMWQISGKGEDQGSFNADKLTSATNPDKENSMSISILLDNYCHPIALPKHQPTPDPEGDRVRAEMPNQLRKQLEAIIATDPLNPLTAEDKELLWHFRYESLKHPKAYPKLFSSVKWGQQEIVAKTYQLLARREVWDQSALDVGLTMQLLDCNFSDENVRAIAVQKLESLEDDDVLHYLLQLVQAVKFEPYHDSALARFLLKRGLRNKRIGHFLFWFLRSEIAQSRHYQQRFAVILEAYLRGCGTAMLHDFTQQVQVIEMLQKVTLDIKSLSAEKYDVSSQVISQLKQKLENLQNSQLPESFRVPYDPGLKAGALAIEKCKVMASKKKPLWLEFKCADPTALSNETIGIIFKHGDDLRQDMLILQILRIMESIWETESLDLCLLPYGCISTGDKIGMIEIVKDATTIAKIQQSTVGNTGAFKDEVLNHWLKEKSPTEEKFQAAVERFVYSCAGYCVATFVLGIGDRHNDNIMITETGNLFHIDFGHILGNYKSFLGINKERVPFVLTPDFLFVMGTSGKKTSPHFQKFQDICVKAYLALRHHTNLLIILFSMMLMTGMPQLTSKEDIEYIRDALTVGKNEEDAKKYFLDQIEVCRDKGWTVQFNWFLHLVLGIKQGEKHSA
Chain of C-C chemokine receptor type 5 (P51681 whole entry): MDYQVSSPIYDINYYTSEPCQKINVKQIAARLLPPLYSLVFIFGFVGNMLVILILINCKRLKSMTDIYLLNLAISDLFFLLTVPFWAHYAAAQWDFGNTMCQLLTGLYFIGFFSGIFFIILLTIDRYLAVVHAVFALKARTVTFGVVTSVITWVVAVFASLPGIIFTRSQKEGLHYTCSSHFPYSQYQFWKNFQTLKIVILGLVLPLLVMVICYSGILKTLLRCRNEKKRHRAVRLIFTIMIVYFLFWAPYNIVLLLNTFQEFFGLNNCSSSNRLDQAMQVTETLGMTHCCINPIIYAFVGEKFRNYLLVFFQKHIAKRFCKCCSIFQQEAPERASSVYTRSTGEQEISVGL

Regarding `Cc1nnc2n1[C@H]1CCN(Cc3cc4nc(-c5cccc6[nH]ccc56)nc(N5CCOCC5)c4s3)C[C@H]1CC2` (relative stereo), the IC50 in assay [1] was 316 nM; in assay [2], 3160 nM; in assay [3] it was 0.794 nM; in assay [4] it was 1580 nM.
The matching figures for `FC(F)(F)c1nnc2n1[C@H]1CCN(Cc3cc4nc(-c5cccc6[nH]ccc56)nc(N5CCOCC5)c4s3)C[C@@H]1CC2` (relative stereo): 158 nM, 501 nM, 1.58 nM and 398 nM.
Turning to `Cc1nncn1C1CCN(Cc2cc3nc(-c4cccc(O)c4)nc(N4CCOCC4)c3s2)CC1`, the IC50 in assay [1] is 158 nM; in assay [2], 100 nM; in assay [3], 3.98 nM; in assay [4], 200 nM.
The matching figures for `Cc1nnc2n1[C@H]1CCN(Cc3cc4nc(-c5cccc(O)c5)nc(N5CCOCC5)c4s3)C[C@@H]1CC2` (relative stereo): 126 nM, 100 nM, 0.794 nM and 501 nM.
The matching figures for `Cc1nnc2n1[C@H]1CCN(Cc3cc4nc(-c5cccc6[nH]ncc56)nc(N5CCOCC5)c4s3)C[C@@H]1CC2` (relative stereo): 501 nM, 158 nM, 3.98 nM and 316 nM.
Consider `Cc1nncn1C1CCN(Cc2cc3nc(-c4cccc5[nH]ccc45)nc(N4CCOCC4)c3s2)CC1`, for which the IC50 in assay [1] is 398 nM; in assay [2] it was 2000 nM; in assay [3], 3.98 nM.
In the case of `Cc1nnc2n1[C@H]1CCN(CC[C@H](NC(=O)C3CCC(F)(F)CC3)c3ccccc3)C[C@H]1CC2` (racemic), in assay [5], the Kd was 316 nM.
For `FC(F)(F)c1nncn1C1CCN(Cc2cc3nc(-c4cccc5[nH]ccc45)nc(N4CCOCC4)c3s2)CC1`, the IC50 in assay [1] is 794 nM; in assay [2], 3980 nM; in assay [3], 20 nM; in assay [4], 3160 nM.
On the same counts, the results for `Oc1cccc(-c2nc(N3CCOCC3)c3sc(CN4CCC(n5cnnc5C(F)(F)F)CC4)cc3n2)c1` are 100 nM, 63.1 nM, 2.51 nM and 158 nM.
The matching figures for `Cc1nncn1C1CCN(Cc2cc3nc(-c4cccc5[nH]ncc45)nc(N4CCOCC4)c3s2)CC1`: 1000 nM, 316 nM, 10 nM and 1000 nM.
The matching figures for `Cc1nnc2n1[C@H]1CCN(Cc3cc4nc(-c5cccc6[nH]ccc56)nc(N5CCOCC5)c4s3)C[C@@H]1CC2` (relative stereo): 316 nM, 2000 nM, 1 nM and 794 nM.
Turning to `Oc1cccc(-c2nc(N3CCOCC3)c3sc(CN4CC[C@H]5[C@H](CCc6nnc(C(F)(F)F)n65)C4)cc3n2)c1` (relative stereo), the IC50 in assay [1] was 50.1 nM; in assay [2], 63.1 nM; in assay [3], 0.631 nM; in assay [4] it was 158 nM.
On to `Cc1nnc2n1[C@@H]1CCN(CC[C@H](NC(=O)C3CCC(F)(F)CC3)c3ccccc3)C[C@@H]1CC2` (relative stereo), for which the Kd in assay [5] was 10 nM.
On to `FC(F)(F)c1nnc2n1[C@H]1CCN(Cc3cc4nc(-c5cccc6[nH]ccc56)nc(N5CCOCC5)c4s3)C[C@H]1CC2` (relative stereo), for which the IC50 was 100 nM in assay [1], 1580 nM in assay [2], 0.794 nM in assay [3] and 631 nM in assay [4].
On the same counts, the results for `FC(F)(F)c1nnc2n1[C@H]1CCN(Cc3cc4nc(-c5cccc6[nH]ncc56)nc(N5CCOCC5)c4s3)C[C@H]1CC2` (relative stereo) are 398 nM, 316 nM, 2.51 nM and 794 nM.
The matching figures for `FC(F)(F)c1nnc2n1[C@H]1CCN(Cc3cc4nc(-c5cccc6[nH]ncc56)nc(N5CCOCC5)c4s3)C[C@@H]1CC2` (relative stereo): 631 nM, 158 nM, 7.94 nM and 1000 nM.
For the molecule `Oc1cccc(-c2nc(N3CCOCC3)c3sc(CN4CC[C@H]5[C@@H](CCc6nnc(C(F)(F)F)n65)C4)cc3n2)c1` (relative stereo), the IC50 in assay [1] was 50.1 nM; in assay [2], 31.6 nM; in assay [3], 1 nM; in assay [4] it was 200 nM.
On the same counts, the results for `Cc1nnc2n1[C@H]1CCN(Cc3cc4nc(-c5cccc6[nH]ncc56)nc(N5CCOCC5)c4s3)C[C@H]1CC2` (relative stereo) are 1260 nM, 1580 nM, 3.16 nM and 1260 nM.
The matching figures for `FC(F)(F)c1nncn1C1CCN(Cc2cc3nc(-c4cccc5[nH]ncc45)nc(N4CCOCC4)c3s2)CC1`: 1260 nM, 316 nM, 20 nM and 794 nM.
